Laboratory results: ChEMBL document CHEMBL3425426, “Discovery of DS-1558: A Potent and Orally Bioavailable GPR40 Agonist” (ACS Med Chem Lett, 2015)
Activity calls are given as the source filed them.

Assays:
[1] = molecular target: Free fatty acid receptor 1 (Homo sapiens, UniProt O14842); experiment: Agonist activity at human GPR40 expressed in CHO cells assessed as calcium flux by FLIPR assay; assay type: functional, cell-based
[2] = tested on: Liver microsome; experiment: Drug metabolism in human liver microsomes assessed as 2-methylbenzaldehyde formation at 500 uM incubated for 1 hr in presence of GSH and NADPH and by LC-MS/MS based GSH trapping assay; assay type: ADME
[3] = molecular target: T1, Peroxisome proliferator-activated receptor gamma (Homo sapiens) (UniProt P37231); experiment: Agonist activity at PPARgamma (unknown origin) up to 100 uM
T1 sequence (whole entry): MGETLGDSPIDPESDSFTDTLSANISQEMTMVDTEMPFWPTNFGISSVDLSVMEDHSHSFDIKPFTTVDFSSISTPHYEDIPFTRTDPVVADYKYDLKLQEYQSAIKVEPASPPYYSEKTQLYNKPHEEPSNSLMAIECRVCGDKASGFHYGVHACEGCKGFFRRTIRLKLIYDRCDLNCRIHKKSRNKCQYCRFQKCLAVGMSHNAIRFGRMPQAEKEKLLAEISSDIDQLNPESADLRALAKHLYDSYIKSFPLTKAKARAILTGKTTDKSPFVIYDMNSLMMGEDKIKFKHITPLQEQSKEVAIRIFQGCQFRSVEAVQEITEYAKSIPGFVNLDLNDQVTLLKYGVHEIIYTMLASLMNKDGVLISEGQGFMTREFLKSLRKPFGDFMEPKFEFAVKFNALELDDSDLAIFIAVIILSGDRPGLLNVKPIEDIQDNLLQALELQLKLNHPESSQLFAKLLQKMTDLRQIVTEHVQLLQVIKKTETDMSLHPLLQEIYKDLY

[4] = species: Mus musculus; experiment: Induction of glucose-stimulated insulin secretion in GPR40 knock out mouse pancreatic islets; assay type: functional
[5] = species: Mus musculus; experiment: Induction of glucose-stimulated insulin secretion in wild type mouse pancreatic islets; assay type: functional
[6] = tested on: Rattus norvegicus; experiment: Reduction in glucose excursion in ZDF rat at 0.03 mg/kg, po dosed 30 mins before glucose challenge by OGTT method; assay type: functional, organism-based; parameters: dose 0.03 mg/kg
Summary of the method: (§1)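 Male Zucker diabetic fatty rats, 9 weeks old, n = 6 per group. Oral dose given 30 min before an oral glucose challenge of 2 g/kg. Plasma glucose and plasma insulin were followed over time after the challenge. Values are reported as mean ± standard error.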

[7] = tested on: Rattus norvegicus; experiment: Reduction in glucose excursion in ZDF rat at 0.1 mg/kg, po dosed 30 mins before glucose challenge by OGTT method; assay type: functional, organism-based; parameters: dose 0.1 mg/kg; summary of the method: as §1
[8] = tested on: Rattus norvegicus; experiment: Increase in plasma insulin level in ZDF rat at 0.1 mg/kg, po dosed 30 mins before glucose challenge by OGTT method; assay type: functional, organism-based; parameters: dose 0.1 mg/kg; summary of the method: as §1
[9] = species: Homo sapiens; experiment: Selectivity for human GPR40 over adenosine A1 receptor (unknown origin)
[10] = species: Homo sapiens; experiment: Selectivity for human GPR40 over adenosine A2A receptor (unknown origin)
[11] = species: Homo sapiens; experiment: Selectivity for human GPR40 over adenosine A3 receptor (unknown origin)
[12] = species: Homo sapiens; experiment: Selectivity for human GPR40 over adrenergic alpha1A receptor (unknown origin)
[13] = species: Homo sapiens; experiment: Selectivity for human GPR40 over adrenergic alpha1B receptor (unknown origin)
[14] = species: Homo sapiens; experiment: Selectivity for human GPR40 over adrenergic alpha1D receptor (unknown origin)
[15] = species: Homo sapiens; experiment: Selectivity for human GPR40 over adrenergic alpha2A receptor (unknown origin)
[16] = species: Homo sapiens; experiment: Selectivity for human GPR40 over adrenergic beta1 receptor (unknown origin)
[17] = species: Homo sapiens; experiment: Selectivity for human GPR40 over adrenergic beta2 receptor (unknown origin)
[18] = species: Homo sapiens; experiment: Selectivity for human GPR40 over androgen receptor (unknown origin)
[19] = species: Homo sapiens; experiment: Selectivity for human GPR40 over bradykinin B1 receptor (unknown origin)
[20] = species: Homo sapiens; experiment: Selectivity for human GPR40 over bradykinin B2 receptor (unknown origin)
[21] = species: Homo sapiens; experiment: Selectivity for human GPR40 over calcium channel L-type benzothiazepine binding site (unknown origin)
[22] = species: Homo sapiens; experiment: Selectivity for human GPR40 over calcium channel L-type dihydropyridine binding site (unknown origin)
[23] = species: Homo sapiens; experiment: Selectivity for human GPR40 over dopamine D1 receptor (unknown origin)
[24] = species: Homo sapiens; experiment: Selectivity for human GPR40 over dopamine D2S receptor (unknown origin)
[25] = species: Homo sapiens; experiment: Selectivity for human GPR40 over dopamine D3 receptor (unknown origin)
[26] = species: Homo sapiens; experiment: Selectivity for human GPR40 over dopamine D4.2 receptor (unknown origin)
[27] = species: Homo sapiens; experiment: Selectivity for human GPR40 over endothelin ETA receptor (unknown origin)
[28] = species: Homo sapiens; experiment: Selectivity for human GPR40 over endothelin ETB receptor (unknown origin)
[29] = species: Homo sapiens; experiment: Selectivity for human GPR40 over EGF receptor (unknown origin)
[30] = species: Homo sapiens; experiment: Selectivity for human GPR40 over ERalpha (unknown origin)
[31] = species: Homo sapiens; experiment: Selectivity for human GPR40 over GPR103 (unknown origin)
[32] = species: Homo sapiens; experiment: Selectivity for human GPR40 over central GABAA receptor flunitrazepam binding site (unknown origin)
[33] = species: Homo sapiens; experiment: Selectivity for human GPR40 over central GABAA receptor muscimol binding site (unknown origin)
[34] = species: Homo sapiens; experiment: Selectivity for human GPR40 over central GABAB1A receptor (unknown origin)
[35] = species: Homo sapiens; experiment: Selectivity for human GPR40 over GCR (unknown origin)
[36] = species: Homo sapiens; experiment: Selectivity for human GPR40 over kainate receptor (unknown origin)
[37] = species: Homo sapiens; experiment: Selectivity for human GPR40 over NMDA receptor glycine binding site (unknown origin)
[38] = species: Homo sapiens; experiment: Selectivity for human GPR40 over NMDA receptor phencyclidine binding site (unknown origin)
[39] = species: Homo sapiens; experiment: Selectivity for human GPR40 over histamine H1 receptor (unknown origin)
[40] = species: Homo sapiens; experiment: Selectivity for human GPR40 over histamine H2 receptor (unknown origin)
[41] = species: Homo sapiens; experiment: Selectivity for human GPR40 over histamine H3 receptor (unknown origin)
[42] = species: Homo sapiens; experiment: Selectivity for human GPR40 over central imidazoline I2 receptor (unknown origin)
[43] = species: Homo sapiens; experiment: Selectivity for human GPR40 over IL1 receptor (unknown origin)
[44] = species: Homo sapiens; experiment: Selectivity for human GPR40 over CysLT1 receptor (unknown origin)
[45] = species: Homo sapiens; experiment: Selectivity for human GPR40 over MT1 receptor (unknown origin)
[46] = species: Homo sapiens; experiment: Selectivity for human GPR40 over muscarinic M1 receptor (unknown origin)
[47] = species: Homo sapiens; experiment: Selectivity for human GPR40 over muscarinic M2 receptor (unknown origin)
[48] = species: Homo sapiens; experiment: Selectivity for human GPR40 over muscarinic M3 receptor (unknown origin)
[49] = species: Homo sapiens; experiment: Selectivity for human GPR40 over neuropeptide YY1 receptor (unknown origin)
[50] = species: Homo sapiens; experiment: Selectivity for human GPR40 over neuropeptide YY2 receptor (unknown origin)
[51] = species: Homo sapiens; experiment: Selectivity for human GPR40 over nAchR (unknown origin)
[52] = species: Homo sapiens; experiment: Selectivity for human GPR40 over nAchR alpha1 bungarotoxin binding site (unknown origin)
[53] = species: Homo sapiens; experiment: Selectivity for human GPR40 over delta opioid receptor (unknown origin)
[54] = species: Homo sapiens; experiment: Selectivity for human GPR40 over kappa opioid receptor (unknown origin)
[55] = species: Homo sapiens; experiment: Selectivity for human GPR40 over mu opioid receptor (unknown origin)
[56] = species: Homo sapiens; experiment: Selectivity for human GPR40 over phorbol ester receptor (unknown origin)
[57] = species: Homo sapiens; experiment: Selectivity for human GPR40 over PAF receptor (unknown origin)
[58] = species: Homo sapiens; experiment: Selectivity for human GPR40 over KATP channel (unknown origin)
[59] = species: Homo sapiens; experiment: Selectivity for human GPR40 over human ERG channel
[60] = species: Homo sapiens; experiment: Selectivity for human GPR40 over EP4 receptor (unknown origin)
[61] = species: Homo sapiens; experiment: Selectivity for human GPR40 over P2X receptor (unknown origin)
[62] = species: Homo sapiens; experiment: Selectivity for human GPR40 over P2Y receptor (unknown origin)
[63] = species: Homo sapiens; experiment: Selectivity for human GPR40 over rolipram binding receptor (unknown origin)
[64] = species: Homo sapiens; experiment: Selectivity for human GPR40 over 5HT1A receptor (unknown origin)
[65] = species: Homo sapiens; experiment: Selectivity for human GPR40 over 5HT3 receptor (unknown origin)
[66] = species: Homo sapiens; experiment: Selectivity for human GPR40 over sigma-1 receptor (unknown origin)
[67] = species: Homo sapiens; experiment: Selectivity for human GPR40 over sigma-2 receptor (unknown origin)
[68] = species: Homo sapiens; experiment: Selectivity for human GPR40 over sodium channel site 2 (unknown origin)
[69] = species: Homo sapiens; experiment: Selectivity for human GPR40 over NK1 receptor (unknown origin)
[70] = species: Homo sapiens; experiment: Selectivity for human GPR40 over thyroid receptor receptor (unknown origin)
[71] = species: Homo sapiens; experiment: Selectivity for human GPR40 over DAT (unknown origin)
[72] = species: Homo sapiens; experiment: Selectivity for human GPR40 over GABA transporter (unknown origin)
[73] = species: Homo sapiens; experiment: Selectivity for human GPR40 over NET (unknown origin)
[74] = species: Homo sapiens; experiment: Selectivity for human GPR40 over SERT (unknown origin)

Free fatty acid receptor 1, sequence (O14842 whole entry): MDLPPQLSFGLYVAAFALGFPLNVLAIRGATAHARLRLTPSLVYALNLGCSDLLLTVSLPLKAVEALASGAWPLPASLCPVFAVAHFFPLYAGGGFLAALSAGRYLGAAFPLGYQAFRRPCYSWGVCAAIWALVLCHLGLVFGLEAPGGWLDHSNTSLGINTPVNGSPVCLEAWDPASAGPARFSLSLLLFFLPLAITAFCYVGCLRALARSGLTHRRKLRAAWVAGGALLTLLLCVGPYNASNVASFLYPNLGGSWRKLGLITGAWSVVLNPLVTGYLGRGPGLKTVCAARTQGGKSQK

CCO[C@@H](CC(=O)O)c1ccc(O[C@@H]2CCCc3ccccc32)cc1
62 nM: EC50 [1]

CCO[C@@H](CC(=O)O)c1ccc(OCc2ccc(Cl)c(Cl)c2)cc1
3.9 nM: EC50 [1]

CCOC(CC(=O)O)c1ccc(OCc2ccccc2C)cc1 (racemic)
metabolite_detected: Drug metabolism [2]

CCO[C@@H](CC(=O)O)c1ccc(O[C@@H]2CCc3c2cccc3C(F)(F)F)cc1
active: Activity [5] | Activity [6] | Activity [7] | Activity [8]
3.7 nM: EC50 [1]
inactive: Activity [3] | Activity [4]
> 100: Selectivity ratio [9] | Selectivity ratio [10] | Selectivity ratio [11] | Selectivity ratio [12] | Selectivity ratio [13] | Selectivity ratio [14] | Selectivity ratio [15] | Selectivity ratio [16] | Selectivity ratio [17] | Selectivity ratio [18] | Selectivity ratio [19] | Selectivity ratio [20] | Selectivity ratio [21] | Selectivity ratio [22] | Selectivity ratio [23] | Selectivity ratio [24] | Selectivity ratio [25] | Selectivity ratio [26] | Selectivity ratio [27] | Selectivity ratio [28] | Selectivity ratio [29] | Selectivity ratio [30] | Selectivity ratio [31] | Selectivity ratio [32] | Selectivity ratio [33] | Selectivity ratio [34] | Selectivity ratio [35] | Selectivity ratio [36] | Selectivity ratio [37] | Selectivity ratio [38] | Selectivity ratio [39] | Selectivity ratio [40] | Selectivity ratio [41] | Selectivity ratio [42] | Selectivity ratio [43] | Selectivity ratio [44] | Selectivity ratio [45] | Selectivity ratio [46] | Selectivity ratio [47] | Selectivity ratio [48] | Selectivity ratio [49] | Selectivity ratio [50] | Selectivity ratio [51] | Selectivity ratio [52] | Selectivity ratio [53] | Selectivity ratio [54] | Selectivity ratio [55] | Selectivity ratio [56] | Selectivity ratio [57] | Selectivity ratio [58] | Selectivity ratio [59] | Selectivity ratio [60] | Selectivity ratio [61] | Selectivity ratio [62] | Selectivity ratio [63] | Selectivity ratio [64] | Selectivity ratio [65] | Selectivity ratio [66] | Selectivity ratio [67] | Selectivity ratio [68] | Selectivity ratio [69] | Selectivity ratio [70] | Selectivity ratio [71] | Selectivity ratio [72] | Selectivity ratio [73] | Selectivity ratio [74]
